Results published in ChEMBL document CHEMBL1136812, “Structure-activity relationships of dimethindene derivatives as new M2-selective muscarinic receptor antagonists” (J Med Chem, 2003).

Tests used:
Type in all cases: cell-based
[1] = target: T1, Muscarinic acetylcholine receptor M1 (Homo sapiens, UniProt P11229); experiment: Binding affinity towards cloned human muscarinic acetylcholine receptor M1 stably expressed in CHO-K1 cells using [3H]N-methylscopolamine
T1 sequence (P11229 whole entry): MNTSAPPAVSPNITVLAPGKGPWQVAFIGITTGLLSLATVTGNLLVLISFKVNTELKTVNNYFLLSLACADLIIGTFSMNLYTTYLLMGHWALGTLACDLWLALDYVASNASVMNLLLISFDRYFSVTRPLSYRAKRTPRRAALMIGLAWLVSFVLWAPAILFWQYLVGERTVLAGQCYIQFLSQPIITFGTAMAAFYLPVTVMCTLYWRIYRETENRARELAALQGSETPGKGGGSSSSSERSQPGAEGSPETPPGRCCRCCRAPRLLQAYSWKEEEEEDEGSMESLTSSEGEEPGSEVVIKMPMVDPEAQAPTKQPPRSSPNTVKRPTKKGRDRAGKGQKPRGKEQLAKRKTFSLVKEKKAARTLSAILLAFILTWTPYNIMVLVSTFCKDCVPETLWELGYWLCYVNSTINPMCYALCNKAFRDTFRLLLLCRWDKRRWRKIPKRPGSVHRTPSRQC

[2] = target: T2, Muscarinic acetylcholine receptor M4 (Homo sapiens, UniProt P08173); experiment: Binding affinity towards cloned human muscarinic acetylcholine receptor M4 stably expressed in CHO-K1 cells using [3H]N-methylscopolamine
T2 sequence (P08173 whole entry): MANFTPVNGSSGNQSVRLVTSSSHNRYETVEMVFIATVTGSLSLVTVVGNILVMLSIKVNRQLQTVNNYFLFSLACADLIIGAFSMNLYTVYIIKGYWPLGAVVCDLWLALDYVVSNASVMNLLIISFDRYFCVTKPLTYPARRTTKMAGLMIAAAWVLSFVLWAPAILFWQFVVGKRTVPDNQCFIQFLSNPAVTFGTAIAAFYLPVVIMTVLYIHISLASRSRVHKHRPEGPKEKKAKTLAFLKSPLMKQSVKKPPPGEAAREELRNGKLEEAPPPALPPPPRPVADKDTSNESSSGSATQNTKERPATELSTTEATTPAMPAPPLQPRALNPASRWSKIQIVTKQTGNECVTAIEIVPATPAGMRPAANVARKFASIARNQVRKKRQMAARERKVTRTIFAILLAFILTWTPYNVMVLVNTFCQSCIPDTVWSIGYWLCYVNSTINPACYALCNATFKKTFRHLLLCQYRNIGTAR

[3] = target: T3, Muscarinic acetylcholine receptor M2 (Homo sapiens, UniProt P08172); experiment: Binding affinity towards cloned human muscarinic acetylcholine receptor M2 stably expressed in CHO-K1 cells using [3H]N-methylscopolamine
T3 sequence (P08172 whole entry): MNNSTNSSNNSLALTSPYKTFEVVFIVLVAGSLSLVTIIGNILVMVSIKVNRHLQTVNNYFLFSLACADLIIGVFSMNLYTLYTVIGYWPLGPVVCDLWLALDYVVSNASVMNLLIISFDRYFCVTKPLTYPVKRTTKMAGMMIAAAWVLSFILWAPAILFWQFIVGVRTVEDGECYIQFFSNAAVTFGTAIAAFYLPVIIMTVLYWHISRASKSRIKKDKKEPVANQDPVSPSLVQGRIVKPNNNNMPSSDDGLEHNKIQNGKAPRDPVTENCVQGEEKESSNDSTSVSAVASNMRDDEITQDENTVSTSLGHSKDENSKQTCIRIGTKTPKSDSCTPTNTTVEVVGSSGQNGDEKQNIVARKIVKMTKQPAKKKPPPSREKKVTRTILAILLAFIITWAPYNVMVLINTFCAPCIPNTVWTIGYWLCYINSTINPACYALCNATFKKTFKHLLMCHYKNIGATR

[4] = target: Muscarinic acetylcholine receptor M3 (Homo sapiens, UniProt P20309); experiment: Binding affinity towards cloned human muscarinic acetylcholine receptor M3 stably expressed in CHO-K1 cells using [3H]N-methylscopolamine
Chain of Muscarinic acetylcholine receptor M3 (P20309 whole entry): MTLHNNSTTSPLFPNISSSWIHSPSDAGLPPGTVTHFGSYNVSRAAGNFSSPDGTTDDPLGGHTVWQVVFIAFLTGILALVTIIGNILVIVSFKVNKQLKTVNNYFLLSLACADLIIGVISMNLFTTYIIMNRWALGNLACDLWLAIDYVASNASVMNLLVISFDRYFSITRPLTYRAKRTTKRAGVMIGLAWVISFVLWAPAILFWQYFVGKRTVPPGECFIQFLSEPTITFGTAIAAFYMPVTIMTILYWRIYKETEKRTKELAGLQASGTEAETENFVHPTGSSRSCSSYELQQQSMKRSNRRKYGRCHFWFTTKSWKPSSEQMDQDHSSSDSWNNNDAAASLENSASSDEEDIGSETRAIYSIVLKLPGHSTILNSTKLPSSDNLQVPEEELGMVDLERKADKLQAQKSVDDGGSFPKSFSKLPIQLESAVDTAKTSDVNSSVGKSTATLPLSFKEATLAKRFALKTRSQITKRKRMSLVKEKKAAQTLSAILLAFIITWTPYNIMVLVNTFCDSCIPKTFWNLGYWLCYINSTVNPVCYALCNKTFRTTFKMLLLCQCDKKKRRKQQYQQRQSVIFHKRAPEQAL

[5] = target: Histamine H1 receptor (Homo sapiens, UniProt P35367); experiment: Compound was evaluated for binding affinity towards cloned human histamine H1 receptors stably expressed in CHO-K1 cells using [3H]mepyramine
Chain of Histamine H1 receptor (P35367 whole entry): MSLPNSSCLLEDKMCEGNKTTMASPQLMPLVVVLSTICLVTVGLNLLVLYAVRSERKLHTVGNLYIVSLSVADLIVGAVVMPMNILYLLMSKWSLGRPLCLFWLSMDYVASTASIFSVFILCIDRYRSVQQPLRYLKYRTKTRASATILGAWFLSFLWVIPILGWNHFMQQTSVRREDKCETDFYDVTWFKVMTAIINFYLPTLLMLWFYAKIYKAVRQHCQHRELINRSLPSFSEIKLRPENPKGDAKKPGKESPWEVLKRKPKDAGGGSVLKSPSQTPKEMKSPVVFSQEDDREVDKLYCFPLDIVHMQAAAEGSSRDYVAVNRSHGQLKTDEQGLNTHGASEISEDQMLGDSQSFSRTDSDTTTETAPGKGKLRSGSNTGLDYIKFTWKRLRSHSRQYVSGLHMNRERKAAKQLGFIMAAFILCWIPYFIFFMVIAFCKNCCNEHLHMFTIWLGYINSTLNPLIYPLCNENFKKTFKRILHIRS
Procedure, shortened: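 CHO-K1 membranes with stable human H1 receptor, 18 µg/mL final protein. […] Nonspecific binding with 0.1 mM terfenadine. Filtered and counted. Ki by Cheng-Prusoff. pKi mean ± SD, ≥3 experiments in duplicate.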

[6] = target: T4, Muscarinic acetylcholine receptor M5 (Homo sapiens, UniProt P08912); experiment: Binding affinity towards cloned human muscarinic acetylcholine receptor M5 stably expressed in CHO-K1 cells using [3H]N-methylscopolamine
T4 sequence (P08912 whole entry): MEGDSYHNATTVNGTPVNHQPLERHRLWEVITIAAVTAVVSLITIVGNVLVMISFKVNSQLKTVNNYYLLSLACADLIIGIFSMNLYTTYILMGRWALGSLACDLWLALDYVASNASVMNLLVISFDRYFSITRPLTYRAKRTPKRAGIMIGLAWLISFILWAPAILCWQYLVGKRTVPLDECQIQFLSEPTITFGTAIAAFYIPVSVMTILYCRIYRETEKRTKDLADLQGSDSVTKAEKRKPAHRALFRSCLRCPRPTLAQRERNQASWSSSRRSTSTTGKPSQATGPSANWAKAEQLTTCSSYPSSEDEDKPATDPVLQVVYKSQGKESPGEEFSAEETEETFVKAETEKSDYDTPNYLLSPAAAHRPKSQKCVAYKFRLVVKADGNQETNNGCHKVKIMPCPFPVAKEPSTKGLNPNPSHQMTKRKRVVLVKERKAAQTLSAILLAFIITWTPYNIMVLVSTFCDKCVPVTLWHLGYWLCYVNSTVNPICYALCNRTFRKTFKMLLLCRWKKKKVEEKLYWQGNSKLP

## CC(C1=C(CCN(C)C)Cc2cc(Cl)ccc21)c1ccccn1 (stereo unspecified)
[1]
  Ki: 151 nM
[2]
  Ki: 331 nM
[3]
  Ki: 33.1 nM
[4]
  Ki: 95.5 nM
[5]
  Ki: 0.813 nM
[6]
  Ki: 724 nM
